{
  "source": "paper PMC7594119",
  "about": "(ACS Omega, 2020)",
  "key": {"MCF-7 cells [1]": {"test_system": "MCF-7 cells", "assay": "Annexin-V/PI staining apoptosis, MCF-7", "assay_type": "cell-based", "conditions": "MCF-7, IC50 concentration, 48 h", "method_in_brief": "(§1)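 MCF-7 and A549 cells were treated with test compound or vehicle for 48 h, then harvested. They were stained with annexin-V/PI and analysed by flow cytometry to quantify apoptotic cells.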"}, "MCF-7 cells [2]": {"test_system": "MCF-7 cells", "assay": "Cell viability MTT assay, MCF-7", "assay_type": "cell-based", "conditions": "Homo sapiens, MCF7, 72 h, read-out: IC50, cell viability", "method_in_brief": "(§2)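 Cells were seeded at 5000–5500/well in 96-well plates and exposed to test compound (0–250 μM) for 72 h. MTT (from 5 mg/mL stock in PBS, pH 7.4) was added for 4–5 h. Formazan was dissolved in DMSO and OD read at 570 nm, then converted to % viability. Data are mean ±SD, n = 3.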"}, "MCF-7 cells [3]": {"test_system": "MCF-7 cells", "assay": "Colony formation assay, MCF-7", "assay_type": "cell-based", "conditions": "MCF-7, IC50 concentration, 8–10 days", "method_in_brief": "(§3)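 MCF-7 or A549 cells were plated at about 1000–1500 cells/well in 6-well plates. They were treated with test compound for 8–10 days at 37 °C, 5% CO2, with DMSO as vehicle control. Colonies were fixed with 100% methanol, stained with crystal violet, and counted by image analysis relative to vehicle.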"}, "A549 cells [4]": {"test_system": "A549 cells", "assay": "Colony formation assay, A549", "assay_type": "cell-based, human", "conditions": "A549, IC50 concentration, 8–10 days", "method_in_brief": "as §3"}, "A549 cells [5]": {"test_system": "A549 cells", "assay": "Annexin-V/PI staining apoptosis, A549", "assay_type": "cell-based, human", "conditions": "A549, IC50 concentration, 48 h", "method_in_brief": "as §1"}, "CDK6 [6]": {"target": "T1, CDK6 (Homo sapiens, UniProt Q00534)", "T1 sequence (Q00534 whole entry)": "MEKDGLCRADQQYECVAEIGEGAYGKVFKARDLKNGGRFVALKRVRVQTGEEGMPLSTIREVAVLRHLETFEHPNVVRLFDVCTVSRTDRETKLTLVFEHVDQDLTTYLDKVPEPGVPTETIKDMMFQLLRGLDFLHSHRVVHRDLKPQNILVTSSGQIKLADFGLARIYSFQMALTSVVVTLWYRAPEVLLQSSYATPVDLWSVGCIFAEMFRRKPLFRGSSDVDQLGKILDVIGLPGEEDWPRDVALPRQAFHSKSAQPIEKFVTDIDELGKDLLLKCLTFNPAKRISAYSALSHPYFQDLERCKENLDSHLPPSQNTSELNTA", "assay": "Kinase inhibition", "assay_type": "biochemical", "method_in_brief": "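Purified recombinant CDK6 (pET28a+, E. coli Codon+ expression, Ni-NTA) at 1 μM was incubated with 50 μM fresh ATP and increasing test compound (0–10 μM) for 1 h at 25 °C. Malachite green stopped the reaction, with colour developed 15–20 min at room temperature.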"}, "[7]": {"test_system": "CDK6 expression in A549 cells", "assay": "CDK6 protein expression", "assay_type": "cell-based, human", "conditions": "A549, IC50 dose", "method_in_brief": "(§4)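 MCF-7 and A549 cells were treated with test compound or vehicle for a stipulated time, then harvested by trypsinization. They were lysed in RIPA buffer and protein was quantified by BCA. CDK6 was detected by Western blot with anti-CDK6 antibody, and band intensity was normalized to β-actin loading control.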"}, "A549 cells [8]": {"test_system": "A549 cells", "assay": "Cell viability MTT assay, A549", "assay_type": "cell-based", "conditions": "Homo sapiens, A549, 72 h, read-out: IC50, cell viability", "method_in_brief": "as §2"}, "CDK6 [9]": {"target": "T1, CDK6", "assay": "Isothermal titration calorimetry with CDK6", "conditions": "ITC, 25 °C, one binding site model", "method_in_brief": "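Recombinant CDK6 was expressed from pET28a+ in E. coli Codon+ cells (IPTG induction at 18 °C) and purified on Ni-NTA. Protein was dialysed against 25 mM Tris, 200 mM MgCl2, with ligand dissolved in the same buffer and 1% v/v DMSO added to protein. At 25 °C, 500 μM test compound in the syringe was titrated into 15 μM CDK6. Buffer-titration heats were subtracted before fitting n, ΔH and Ka.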"}, "[10]": {"test_system": "CDK6 expression in MCF-7 cells", "assay": "CDK6 protein expression", "assay_type": "cell-based", "conditions": "MCF-7, IC50 dose", "method_in_brief": "as §4"}, "CDK6 [11]": {"target": "T1, CDK6", "assay": "Fluorescence quenching binding studies with CDK6", "conditions": "for Kq (bimolecular quenching rate constant): Kq=Ksv/τ0; for ΔG: van't Hoff; for Kd: K (binding constant, modified Stern–Volmer)"}, "A549 cells [12]": {"test_system": "A549 cells", "assay": "ROS determination", "assay_type": "cell-based, human", "conditions": "A549, IC50 dose, 5–6 h", "method_in_brief": "(§5)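 MCF-7 and A549 cells were treated with test compound or DMSO vehicle for 5–6 h. They were then loaded with 10 μM H2DCFDA for 30 min, trypsinized, and washed twice with PBS. Total ROS was measured by flow cytometry.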"}, "MCF-7 cells [13]": {"test_system": "MCF-7 cells", "assay": "ROS determination", "assay_type": "cell-based", "conditions": "MCF-7, IC50 dose, 5–6 h", "method_in_brief": "as §5"}, "[14]": {"conditions": "van't Hoff plot over 15, 25, 30 °C, same value printed at each temperature"}},
  "data": [
    {"smiles": "O=c1c(O)c(-c2ccc(O)c(O)c2)oc2cc(O)cc(O)c12", "note": "[quercetin]", "values": [
      {"measurement": "cells in which apoptosis is induced", "setting": "MCF-7 cells [1]", "value": "~21.10", "unit": "%"},
      {"measurement": "IC50", "setting": "MCF-7 cells [2]", "value": "41.8 ± 2.21", "unit": "µM"},
      {"measurement": "effect on colonization (colony formation)", "setting": "MCF-7 cells [3]", "value": "significantly decreases the colonization"},
      {"measurement": "effect on colonization (colony formation)", "setting": "A549 cells [4]", "value": "significantly decreases the colonization"},
      {"measurement": "cells in which apoptosis is induced", "setting": "A549 cells [5]", "value": "~16.22", "unit": "%"},
      {"measurement": "IC50", "setting": "CDK6 [6]", "value": 5.89, "unit": "µM"},
      {"measurement": "effect on CDK6 expression", "setting": "[7]", "value": "decreases the CDK6 expression"},
      {"measurement": "IC50", "setting": "A549 cells [8]", "value": "52.4 ± 2.44", "unit": "µM"},
      {"measurement": "ΔH", "setting": "CDK6 [9]", "value": "-112000 ± 457", "unit": "cal/mol"},
      {"measurement": "ΔS", "setting": "CDK6 [9]", "value": "−351", "unit": "cal/mol/deg"},
      {"measurement": "effect on CDK6 expression", "setting": "[10]", "value": "decreases the CDK6 expression"},
      {"measurement": "Ksv (Stern–Volmer constant)", "setting": "CDK6 [11]; 15 °C", "value": "16.3 10^4 M^–1"},
      {"measurement": "n (number of binding sites)", "setting": "CDK6 [11]; 15 °C", "value": 1.35},
      {"measurement": "Kq (bimolecular quenching rate constant)", "setting": "CDK6 [11]; 15 °C", "value": "6.03 10^13 M^–1 s^–1"},
      {"measurement": "ΔG", "setting": "CDK6 [11]; 15 °C", "value": "–9.400 kcal mol^–1"},
      {"measurement": "Ksv (Stern–Volmer constant)", "setting": "CDK6 [11]; 25 °C", "value": "13.6 10^4 M^–1"},
      {"measurement": "TΔS", "setting": "CDK6 [11]; 25 °C", "value": 2.46, "unit": "kcal mol^–1"},
      {"measurement": "n (number of binding sites)", "setting": "CDK6 [11]; 25 °C", "value": 1.33},
      {"measurement": "Kq (bimolecular quenching rate constant)", "setting": "CDK6 [11]; 25 °C", "value": "5.03 10^13 M^–1 s^–1"},
      {"measurement": "ΔG", "setting": "CDK6 [11]; 25 °C", "value": "–9.482 kcal mol^–1"},
      {"measurement": "Ksv (Stern–Volmer constant)", "setting": "CDK6 [11]; 30 °C", "value": "12.2 10^4 M^–1"},
      {"measurement": "TΔS", "setting": "CDK6 [11]; 30 °C", "value": 2.50, "unit": "kcal mol^–1"},
      {"measurement": "n (number of binding sites)", "setting": "CDK6 [11]; 30 °C", "value": 1.33},
      {"measurement": "Kq (bimolecular quenching rate constant)", "setting": "CDK6 [11]; 30 °C", "value": "4.51 10^13 M^–1 s^–1"},
      {"measurement": "ΔG", "setting": "CDK6 [11]; 30 °C", "value": "–9.524 kcal mol^–1"},
      {"measurement": "Kd", "setting": "CDK6 [11]; 15 °C", "value": 76.9, "unit": "nM"},
      {"measurement": "Kd", "setting": "CDK6 [11]; 25 °C", "value": 104, "unit": "nM"},
      {"measurement": "Kd", "setting": "CDK6 [11]; 30 °C", "value": 143, "unit": "nM"},
      {"measurement": "ΔH", "setting": "CDK6 [11]; [14]", "value": "–7.019 kcal mol^–1"},
      {"measurement": "ΔS", "setting": "CDK6 [11]; [14]", "value": 8.267, "unit": "cal mol^–1 K^–1"},
      {"measurement": "effect on ROS production", "setting": "A549 cells [12]", "value": "decreases the production of ROS"},
      {"measurement": "effect on ROS production", "setting": "MCF-7 cells [13]", "value": "decreases the production of ROS"}
    ]}
  ]
}
